Source: ChEMBL document CHEMBL5620435, “Elucidating the Mechanism of Metabolism of Cannabichromene by Human Cytochrome P450s” (J Nat Prod, 2024)
The source made the active and inactive calls. No cut-off for these calls is given here.

Assays:
BV-2 [1] = assay: Antiinflammatory activity in LPS-induced mouse BV-2 cells assessed as reduction in NO production preincubated for 4 hrs followed by LPS stimulation for 24 hrs by Griess reagent based assay; type: functional, cell-based; conditions: dose 0.1-5 µM, time 28.0 hrs
Method in brief: (§1)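 BV-2 microglia in high-glucose DMEM with 5% heat-inactivated FBS, 37 °C, 5% CO2. Cells (50 000/well) were pretreated with cannabinoids at 0.1, 1.0, 2.5 or 5.0 μM (ethanol 0.1% final) for 4 h, then stimulated with LPS (25 ng/mL) for 24 h. Medium was collected. NO was read by Griess assay at 540 nm against a sodium nitrite calibration curve. IL-6, TNFα and Arg1 were measured by ELISA.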

BV-2 [2] = assay: Antiinflammatory activity in LPS-induced mouse BV-2 cells assessed as reduction in IL-6 production preincubated for 4 hrs followed by LPS stimulation for 24 hrs by ELISA; type: functional, cell-based; conditions: dose 0.1-5 µM, time 28.0 hrs; method in brief: as §1
BV-2 [3] = assay: Antiinflammatory activity in LPS-induced mouse BV-2 cells assessed as reduction in TNF-alpha production preincubated for 4 hrs followed by LPS stimulation for 24 hrs by ELISA; type: functional, cell-based; conditions: dose 0.1-5 µM, time 28.0 hrs; method in brief: as §1
BV-2 [4] = assay: Cytotoxicity against mouse BV-2 cells assessed as reduction in cell viability at 0.1 to 5 uM incubated for 24 hrs by MTT assay; type: toxicity, cell-based; conditions: bv-2, 24 h, dose 0.1-5 µM
Method in brief: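 BV-2 cells were seeded at about 10 000/well and grown for 24 h. They were preincubated 4 h with cannabinoids at 0.1, 1.0, 2.5 or 5.0 μM (0.1% ethanol), then held 24 h with or without LPS (25 ng/mL). MTT reagent was added for 4 h at 37 °C, the formazan was dissolved, and absorbance was read at 570 nm.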

BV-2 [5] = assay: Antiinflammatory activity in LPS-induced mouse BV-2 cells assessed as increase in Arg-1 production preincubated for 4 hrs followed by LPS stimulation for 24 hrs by ELISA; type: functional, cell-based; conditions: dose 0.1-5 µM, time 28.0 hrs; method in brief: as §1
Cytochrome P450 3A4 = Cytochrome P450 3A4 (Homo sapiens, UniProt P08684); assay: Binding affinity to CYP3A4 (unknown origin) assessed as fold increase in apparent dissociation constant by spectroscopic titration analysis in presence of cytochrome P450 reductase; type: ADME
Cytochrome P450 3A4, sequence (P08684 whole entry): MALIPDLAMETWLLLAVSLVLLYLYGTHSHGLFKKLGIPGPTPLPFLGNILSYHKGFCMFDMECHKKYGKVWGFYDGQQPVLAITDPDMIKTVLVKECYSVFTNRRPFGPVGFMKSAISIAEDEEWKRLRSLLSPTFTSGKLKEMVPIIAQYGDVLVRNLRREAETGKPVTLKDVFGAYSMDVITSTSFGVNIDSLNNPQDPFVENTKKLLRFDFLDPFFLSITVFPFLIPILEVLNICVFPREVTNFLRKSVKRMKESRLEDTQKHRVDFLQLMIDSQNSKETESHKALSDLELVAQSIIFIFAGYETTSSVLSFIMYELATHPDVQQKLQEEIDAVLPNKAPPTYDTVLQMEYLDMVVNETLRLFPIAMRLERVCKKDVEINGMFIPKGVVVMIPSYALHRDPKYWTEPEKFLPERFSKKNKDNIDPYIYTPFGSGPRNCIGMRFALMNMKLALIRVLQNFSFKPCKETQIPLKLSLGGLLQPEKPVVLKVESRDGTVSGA
Method in brief: (§2)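 His-tagged CYPs were expressed in E. coli and Ni-NTA purified. Buffer-exchanged CYP was in 0.1 M phosphate pH 7.4. CPR was added and the pair was preincubated 5 min; final protein was 5–6 μM each. CBC (ethanol stock, ≤1% final) was titrated 0–100 μM with 5 min at 37 °C per step. The Soret shift from ~417 to ~390 nm was recorded as a difference spectrum. Kd(app) came from a one-site binding fit and was compared with CYP alone (4–5 μM protein).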

[6] = Drug metabolism in C57BL/6J mouse plasma assessed as (E)-2-(5-hydroxy-4-methylpent-3-en-1-yl)-2-methyl-7-pentyl-2H-chromen-5-ol metabolite formation at 20 mg/kg, iv administered via tail vein measured after 0.5 hrs by LC/MS/MS analysis; type: ADME, organism-based; conditions: in vivo
Method in brief: (§3)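 Female C57BL/6J mice, 8–10 weeks old, received CBC at 20 mg/kg in PBS with 6% Tween-80, IV via the tail vein or IP (n = 3 per route). Blood was taken terminally by cardiac puncture into heparin at 0.5 and 2 h. Plasma (200 μL) was extracted with hexane/ethyl acetate (80:20). CBC and metabolites were quantified by targeted LC-MS/MS (C6-phenyl column, positive ESI) as means ±SE.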

[7] = Drug metabolism in C57BL/6J mouse plasma assessed as 5-(5-hydroxy-2-methyl-7-pentyl-2H-chromen-2-yl)-2-methylpentane-2,3-diol metabolite formation at 20 mg/kg, ip measured after 0.5 to 2 hrs by LC/MS/MS analysis; type: ADME, organism-based; conditions: in vivo, time 0.5-2 hrs; method in brief: as §3
Cytochrome P450 2J2 [8] = target: T1, Cytochrome P450 2J2 (Homo sapiens, UniProt P51589); assay: Drug metabolism assessed as ratio of CYP2J2 (unknown origin) mediated (E)-2-(5-hydroxy-4-methylpent-3-en-1-yl)-2-methyl-7-pentyl-2H-chromen-5-ol formation to 2-(2-(3,3-dimethyloxiran-2-yl)ethyl)-2-methyl-7-pentyl-2H-chromen-5-ol formation; type: ADME
T1 sequence (P51589 whole entry): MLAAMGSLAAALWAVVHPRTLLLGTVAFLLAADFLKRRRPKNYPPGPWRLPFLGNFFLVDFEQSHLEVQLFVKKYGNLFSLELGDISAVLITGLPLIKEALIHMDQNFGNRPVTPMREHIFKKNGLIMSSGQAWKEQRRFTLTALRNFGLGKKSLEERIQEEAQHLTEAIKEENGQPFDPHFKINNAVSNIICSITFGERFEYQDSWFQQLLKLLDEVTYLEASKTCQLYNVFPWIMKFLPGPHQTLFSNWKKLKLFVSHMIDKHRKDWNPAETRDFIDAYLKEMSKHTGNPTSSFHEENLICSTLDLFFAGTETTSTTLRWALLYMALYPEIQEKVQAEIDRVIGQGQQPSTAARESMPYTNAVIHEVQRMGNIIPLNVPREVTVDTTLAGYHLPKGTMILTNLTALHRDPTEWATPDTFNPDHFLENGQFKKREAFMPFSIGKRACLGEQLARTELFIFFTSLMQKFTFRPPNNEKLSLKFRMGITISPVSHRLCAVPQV
Method in brief: (§4)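 Recombinant CYP (0.5 μM final) was reconstituted in POPC:POPS (8:2) with CPR (0.6 μM) in 0.1 M potassium phosphate pH 7.4. CBC (5–80 μM) was preincubated 10 min at 37 °C and the reaction started with NADPH. Products were extracted three times with hexane/ethyl acetate (80:20), dried, resuspended in ethanol and analysed by LC-MS/MS.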

[9] = Drug metabolism assessed as benzylic hydroxylation mediated 7-(1-hydroxypentyl)-2-methyl-2-(4-methylpent-3-en-1-yl)-2H-chromen-5-ol metabolite formation; type: ADME; conditions: 40 min, dose 5-80 µM
Method in brief: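 Pooled human liver microsomes (mixed-gender, 50 donors) gave 0.4 μM CYP final in 0.1 M phosphate pH 7.4. CBC 40 μM final was preincubated 10 min. NADPH 1 mM final was added and the reaction ran 30 min at 37 °C. It was quenched and extracted three times with hexane/ethyl acetate (80:20), dried, resuspended in 95% ethanol and analysed by LC-MS (C18, positive ESI).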

[10] = Drug metabolism in C57BL/6J mouse plasma assessed as (E)-2-(5-hydroxy-4-methylpent-3-en-1-yl)-2-methyl-7-pentyl-2H-chromen-5-ol metabolite formation at 20 mg/kg, iv administered via tail vein measured after 2 hrs by LC/MS/MS analysis; type: ADME, organism-based; conditions: in vivo; method in brief: as §3
[11] = Drug metabolism in C57BL/6J mouse plasma assessed as (E)-2-(5-hydroxy-4-methylpent-3-en-1-yl)-2-methyl-7-pentyl-2H-chromen-5-ol metabolite formation at 20 mg/kg, ip measured after 0.5 hrs by LC/MS/MS analysis; type: ADME, organism-based; conditions: in vivo; method in brief: as §3
[12] = Drug metabolism in C57BL/6J mouse plasma assessed as 2-(2-(3,3-dimethyloxiran-2-yl)ethyl)-2-methyl-7-pentyl-2H-chromen-5-ol metabolite formation at 20 mg/kg, ip measured after 0.5 to 2 hrs by LC/MS/MS analysis; type: ADME, organism-based; conditions: in vivo, time 0.5-2 hrs; method in brief: as §3
Cytochrome P450 2C8 [13] = target: T2, Cytochrome P450 2C8 (Homo sapiens, UniProt P10632); assay: Binding affinity to CYP2C8 (unknown origin) assessed as fold increase in apparent dissociation constant by spectroscopic titration analysis in presence of cytochrome P450 reductase; type: ADME; method in brief: as §2
T2 sequence (P10632 whole entry): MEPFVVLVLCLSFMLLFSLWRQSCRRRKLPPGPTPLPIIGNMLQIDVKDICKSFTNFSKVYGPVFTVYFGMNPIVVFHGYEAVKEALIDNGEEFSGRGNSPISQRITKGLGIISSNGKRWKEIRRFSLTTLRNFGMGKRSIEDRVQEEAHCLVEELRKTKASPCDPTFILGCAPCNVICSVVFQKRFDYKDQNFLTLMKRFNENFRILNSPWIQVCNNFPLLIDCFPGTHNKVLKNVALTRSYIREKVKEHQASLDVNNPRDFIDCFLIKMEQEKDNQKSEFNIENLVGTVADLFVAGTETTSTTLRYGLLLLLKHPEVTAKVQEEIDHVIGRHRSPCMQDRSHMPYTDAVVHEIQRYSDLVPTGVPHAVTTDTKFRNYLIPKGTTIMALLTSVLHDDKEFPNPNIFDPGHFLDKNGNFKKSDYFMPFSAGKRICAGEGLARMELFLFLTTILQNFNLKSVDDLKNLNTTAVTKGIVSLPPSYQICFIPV

Cytochrome P450 2C8 [14] = target: T2, Cytochrome P450 2C8; assay: Drug metabolism assessed as ratio of CYP2C8 (unknown origin) mediated (E)-2-(5-hydroxy-4-methylpent-3-en-1-yl)-2-methyl-7-pentyl-2H-chromen-5-ol formation to 2-(2-(3,3-dimethyloxiran-2-yl)ethyl)-2-methyl-7-pentyl-2H-chromen-5-ol formation; type: ADME; method in brief: as §4
Cannabinoid receptor 2 = Cannabinoid receptor 2 (Homo sapiens, UniProt P34972); assay: Binding affinity to CBR2 (unknown origin)
Cannabinoid receptor 2, sequence (P34972 whole entry): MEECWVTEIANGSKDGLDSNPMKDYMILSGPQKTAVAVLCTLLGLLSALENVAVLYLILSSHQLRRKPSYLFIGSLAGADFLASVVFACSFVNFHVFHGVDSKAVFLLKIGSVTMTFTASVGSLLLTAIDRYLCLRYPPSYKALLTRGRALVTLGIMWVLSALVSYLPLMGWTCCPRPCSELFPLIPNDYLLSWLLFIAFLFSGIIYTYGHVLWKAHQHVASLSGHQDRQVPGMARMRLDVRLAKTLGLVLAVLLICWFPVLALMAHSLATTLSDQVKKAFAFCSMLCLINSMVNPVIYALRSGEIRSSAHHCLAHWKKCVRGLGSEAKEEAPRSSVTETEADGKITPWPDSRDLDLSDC

Cannabinoid receptor 1 = Cannabinoid receptor 1 (Homo sapiens, UniProt P21554); assay: Displacement of d [3H]CP-55,940 from CBR1 (unknown origin) expressed in Sf9 cell membrane assessed as inhibition constant by Topcount scintillation counting analysis; type: cell membranes
Cannabinoid receptor 1, sequence (P21554 whole entry): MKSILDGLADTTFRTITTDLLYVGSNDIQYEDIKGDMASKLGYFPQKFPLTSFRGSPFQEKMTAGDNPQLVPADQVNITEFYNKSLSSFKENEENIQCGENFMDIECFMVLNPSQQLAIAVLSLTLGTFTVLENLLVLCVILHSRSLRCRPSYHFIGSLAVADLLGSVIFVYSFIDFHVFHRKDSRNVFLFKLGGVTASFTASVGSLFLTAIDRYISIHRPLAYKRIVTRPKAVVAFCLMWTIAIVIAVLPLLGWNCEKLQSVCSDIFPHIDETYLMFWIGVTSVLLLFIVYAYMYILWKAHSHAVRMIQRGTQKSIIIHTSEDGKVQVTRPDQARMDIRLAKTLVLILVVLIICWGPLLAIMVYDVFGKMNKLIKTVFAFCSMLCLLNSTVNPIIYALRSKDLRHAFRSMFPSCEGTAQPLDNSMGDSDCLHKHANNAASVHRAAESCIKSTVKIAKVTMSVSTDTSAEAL

Cytochrome P450 2D6 = Cytochrome P450 2D6 (Homo sapiens, UniProt P10635); assay: Binding affinity to CYP2D6 (unknown origin) assessed as fold increase in apparent dissociation constant by spectroscopic titration analysis in presence of cytochrome P450 reductase; type: ADME; method in brief: as §2
Cytochrome P450 2D6, sequence (P10635 whole entry): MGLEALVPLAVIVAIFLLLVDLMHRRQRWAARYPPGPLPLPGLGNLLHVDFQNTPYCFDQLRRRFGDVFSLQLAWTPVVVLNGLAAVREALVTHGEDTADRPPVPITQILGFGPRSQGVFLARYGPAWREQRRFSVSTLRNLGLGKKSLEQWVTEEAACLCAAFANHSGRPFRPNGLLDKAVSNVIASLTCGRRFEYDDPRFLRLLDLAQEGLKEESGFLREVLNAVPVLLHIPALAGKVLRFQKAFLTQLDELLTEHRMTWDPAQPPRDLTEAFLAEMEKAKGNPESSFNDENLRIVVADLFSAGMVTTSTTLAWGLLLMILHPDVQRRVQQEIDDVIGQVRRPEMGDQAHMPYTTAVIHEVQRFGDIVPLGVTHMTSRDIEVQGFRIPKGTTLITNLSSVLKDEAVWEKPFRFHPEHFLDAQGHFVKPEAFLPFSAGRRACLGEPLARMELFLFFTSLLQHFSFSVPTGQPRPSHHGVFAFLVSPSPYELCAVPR

[15] = Drug metabolism in C57BL/6J mouse plasma assessed as 2-(2-(3,3-dimethyloxiran-2-yl)ethyl)-2-methyl-7-pentyl-2H-chromen-5-ol metabolite formation at 20 mg/kg, iv administered via tail vein measured after 0.5 to 2 hrs by LC/MS/MS analysis; type: ADME, organism-based; conditions: in vivo, time 0.5-2 hrs; method in brief: as §3
[16] = Drug metabolism in C57BL/6J mouse plasma assessed as (E)-2-(5-hydroxy-4-methylpent-3-en-1-yl)-2-methyl-7-pentyl-2H-chromen-5-ol metabolite formation at 20 mg/kg, ip measured after 2 hrs by LC/MS/MS analysis; type: ADME, organism-based; conditions: in vivo; method in brief: as §3
[17] = Stability in C57BL/6J mouse plasma assessed as compound consumption by measuring reduction in parent compound level at 20 mg/kg, ip measured after 0.5 to 2 hrs by LC-MS/MS analysis; type: ADME, organism-based; conditions: in vivo, time 0.5-2 hrs; method in brief: as §3
Cytochrome P450 2J2 [18] = target: T1, Cytochrome P450 2J2; assay: Binding affinity to CYP2J2 (unknown origin) assessed as fold increase in apparent dissociation constant by spectroscopic titration analysis in presence of cytochrome P450 reductase; type: ADME; method in brief: as §2
[19] = Drug metabolism in C57BL/6J mouse plasma assessed as 5-(5-hydroxy-2-methyl-7-pentyl-2H-chromen-2-yl)-2-methylpentane-2,3-diol metabolite formation at 20 mg/kg, iv administered via tail vein measured after 0.5 to 2 hrs by LC/MS/MS analysis; type: ADME, organism-based; conditions: in vivo, time 0.5-2 hrs; method in brief: as §3
BV-2 [20] = assay: Antiinflammatory activity in LPS-induced mouse BV-2 cells assessed as reduction in IL-6 production at 0.1 to 5 uM preincubated for 4 hrs followed by LPS stimulation for 24 hrs by ELISA; type: functional, cell-based; conditions: dose 0.1-5 µM, time 28.0 hrs; method in brief: as §1
BV-2 [21] = assay: Antiinflammatory activity in LPS-induced mouse BV-2 cells assessed as reduction in NO production at 0.1 to 5 uM preincubated for 4 hrs followed by LPS stimulation for 24 hrs by Griess reagent based assay; type: functional, cell-based; conditions: dose 0.1-5 µM, time 28.0 hrs; method in brief: as §1
BV-2 [22] = assay: Antiinflammatory activity in LPS-induced mouse BV-2 cells assessed as reduction in TNF-alpha production at 0.1 to 5 uM preincubated for 4 hrs followed by LPS stimulation for 24 hrs by ELISA; type: functional, cell-based; conditions: dose 0.1-5 µM, time 28.0 hrs; method in brief: as §1

CCCCCc1cc(O)c2c(c1)OC(C)(CCC(O)C(C)(C)O)C=C2 (stereo not drawn)
Activity (BV-2 [1]): Dose-Dependent Effect
Activity (BV-2 [2]): Active
Activity (BV-2 [3]): Dose-Dependent Effect
Activity (BV-2 [4]): Non-Toxic
Activity (BV-2 [5]): Dose-Dependent Effect

CCCCCc1cc(O)c2c(c1)OC(C)(CCC1OC1(C)C)C=C2 (stereo not drawn)
Activity (BV-2 [2]): Active
Activity (BV-2 [4]): Non-Toxic

CCCCCc1cc(O)c2c(c1)OC(C)(CCC=C(C)C)C=C2 (stereo not drawn) [CANNABICHROMENE]
fold change (FC) (Cytochrome P450 3A4): 5
Drug metabolism [6]: Metabolite_Detected
Drug metabolism [7]: Metabolite_Detected
Ratio (Cytochrome P450 2J2 [8]): ~ 50
Drug metabolism [9]: Metabolite_Detected
Drug metabolism [10]: Metabolite_Notdetected
Drug metabolism [11]: Metabolite_Detected
Drug metabolism [12]: Metabolite_Detected
fold change (FC) (Cytochrome P450 2C8 [13]): 5
Ratio (Cytochrome P450 2C8 [14]): ~ 5
Activity (BV-2 [4]): Non-Toxic
Ki (Cannabinoid receptor 2): ~100 nM
Ki (Cannabinoid receptor 1): ~713 nM
fold change (FC) (Cytochrome P450 2D6): 3
Drug metabolism [15]: Metabolite_Detected
Drug metabolism [16]: Metabolite_Notdetected
Drug metabolism [17]: Metabolite_Detected
fold change (FC) (Cytochrome P450 2J2 [18]): 3
Drug metabolism [19]: Metabolite_Detected

C=C(C)C(O)CCC1(C)C=Cc2c(O)cc(CCCCC)cc2O1 (stereo not drawn)
Activity (BV-2 [1]): Dose-Dependent Effect
Activity (BV-2 [2]): Active
Activity (BV-2 [3]): Dose-Dependent Effect
Activity (BV-2 [4]): Non-Toxic

CCCCC(O)c1cc(O)c2c(c1)OC(C)(CCC=C(C)C)C=C2 (stereo not drawn)
Activity (BV-2 [2]): Active
Activity (BV-2 [3]): Dose-Dependent Effect
Activity (BV-2 [4]): Non-Toxic
Activity (BV-2 [5]): Dose-Dependent Effect

CCCCCc1cc(O)c2c(c1)OC(C)(CC/C=C(\C)CO)C=C2 (stereo not drawn)
Activity (BV-2 [20]): inactive
Activity (BV-2 [21]): inactive
Activity (BV-2 [4]): Non-Toxic
Activity (BV-2 [22]): inactive
